Screening data as filed in PubChem BioAssay.
HCV NS3 hel inh – HCV NS3 helicase inhibition; NS3 helicase DNA unwinding, Cy5 molecular beacon fluorescence; inhibition, % at 10.9 µM; 0.56% of 290,000 active; AID 1800;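 active means inhibition above the mean of all tested compounds plus 3 SD, set per campaign, cut at about 35% in these data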;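 further: 0% = DMSO wells and 100% = thioflavine S control wells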
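Test system: hepatitis C virus NS3 helicase domain fragment enzyme. Also added: annealed dual-labelled DNA beacon duplex, ATP-started. Timing: 60 min unwinding reaction at 25 °C after ATP addition. Technique: Cy5 fluorescence. Measure: % inhibition of unwinding.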
EBNA-1 inh – blocks EBNA-1 binding to DNA; EBNA-1 DNA binding, fluorescence polarization; inhibition, % at 14.8 µM; 0.34% of 300,000 active; AID 1950; in the data active means inhibition above about 28%
ZTA counter – ZTA (EBV) inhibition in EBNA-1 counter-screen; ZTA-DNA binding, fluorescence polarization; inhibition, % at 11 µM; 0.15% of 320,000 active; AID 2234; in the data active means inhibition above about 33%
Target sequence (P03206 whole entry, looked up): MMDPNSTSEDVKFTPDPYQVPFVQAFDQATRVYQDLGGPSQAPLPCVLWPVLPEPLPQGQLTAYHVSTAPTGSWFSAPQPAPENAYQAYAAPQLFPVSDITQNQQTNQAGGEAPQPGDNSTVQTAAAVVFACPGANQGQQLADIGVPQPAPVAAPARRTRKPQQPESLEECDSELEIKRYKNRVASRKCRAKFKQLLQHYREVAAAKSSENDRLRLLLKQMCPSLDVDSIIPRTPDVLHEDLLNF
PABP FP inh – PABP-poly(A) binding inhibition; inhibition, % at 35 µM; 1% of 290,000 active; AID 2014; P11940; PABP-poly(A) RNA binding, fluorescence polarization;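 further: calls also rest on retests at 20 µM and on dose response follow-up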
eIF4H FP inh – inhibitors of RNA binding by human eIF4H; Q15056; eIF4H fluorescence polarization binding assay; inhibition, % at 35 µM; 0.94% of 290,000 active; AID 2012;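 further: calls also rest on retests at 20 µM and on dose response follow-up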
PABP1 MLLE inh – inhibitors of microRNA-mediated deadenylation, human PABP1 MLLE binding; inhibition, % at 20 µM; 0.36% of 360,000 active; GST-MLLE / FITC-PAM2 fluorescence polarization; P11940; in the data active means inhibition above about 35%, passing the limit was not always enough;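 further: plate controls were DMSO wells with GST-MLLE for no effect and wells lacking GST-MLLE protein for full effect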
NS3 hel confirm – HCV NS3 helicase inhibition, confirmation assay | inhibition, % at 10.9 µM | NS3 helicase DNA unwinding, Cy5 molecular beacon fluorescence | AID 1943 | 31% of 1,600 active | shares compounds with HCV NS3 hel inh;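 active means inhibition above the mean of all tested compounds plus 3 SD, cutoff set per campaign, cut at about 36% in these data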
FID counter trip – displaces DNA intercalator in HCV helicase counter-screen | shares compounds with HCV NS3 hel inh | DNA fluorescent intercalator displacement, fluorescence | inhibition, % at 7.9 µM | 4% of 1,600 active | AID 1945; in the data active means inhibition above about 37%;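 further: 0% = vehicle and 100% = reference compound; higher means more displacement of ethidium bromide from the DNA hairpin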
FID counter DR – DNA intercalator displacement in dose response; shares compounds with HCV NS3 hel inh; fluorescent intercalator displacement from DNA, fluorescence; IC50, µM; 120 tested, under 10 active; AID 2172
Numbers without * were called inactive; ? = inconclusive; · = no result shown; + = active, no number. Hits are enriched below; roughly 2.1% of the tested compounds scored in any of these assays. Unless noted, how the calls were made is not given here.

SMILES	HCV NS3 hel inh	EBNA-1 inh	ZTA counter	PABP FP inh	eIF4H FP inh	PABP1 MLLE inh	NS3 hel confirm	FID counter trip	others
COc1ccc(C(=O)NC(=S)Nc2ccc([N+](=O)[O-])cc2C)cc1OC	-1	0	-2	-17	-8	31	·	·
COc1cccc(C2c3[nH]c4ccccc4c3CCN2Cc2ncc[nH]2)c1 (configuration not stated)	-8	0	6	-11	9	-13	·	·
CCc1ccc(NC(=O)C(C)OC(=O)c2ccc(N3CCCC3)c([N+](=O)[O-])c2)cc1 (configuration not stated)	5	11	-4	-2	-7	-6	·	·
COC(=O)c1sccc1NC(=S)N1CCCCC1C (configuration not stated)	0	10	-2	5	0	13	·	·
COCCC(=O)N1CCC(Oc2ccc(C(=O)N3CCCC(COC)C3)cc2)CC1 (configuration not stated)	1	·	·	-5	-2	4	·	·
O=C(O)CN1C(=O)/C(=C/c2cccc(Cl)c2)Oc2ccccc21	54*	6	2	2	-13	-1	59*	-14
O=C(O)COc1ccccc1C(Nc1cccnc1)c1cc(Cl)c2cccnc2c1O (configuration not stated)	37*	·	·	23	100	32	69*	81*
CC1=NN(C(N)=S)C(=O)C1N=Nc1ccc(Br)cc1 (configuration not stated)	41*	·	·	6	8	24	-10	11
C=C(C)C(=O)NC1=NN(c2ccccc2)C(=O)C1	15	1	-6	-2	10	15	·	·
Cc1ncc([N+](=O)[O-])n1CC(=O)Nc1ccc(F)c(F)c1	18	-29	0	-5	-14	-3	·	·
Cc1cc(N2CCOCC2)ccc1/C=C1\NC(=O)N(CC(=O)Nc2ccc(F)cc2)C1=O	6	15	-15	-4	-16	-34	·	·
CCc1nnc(NS(=O)(=O)c2ccc(NC(=S)NC(=O)c3ccc(Br)cc3)cc2)s1	58*	-4	20	-8	5	28	49*	10
CCOc1cc(/C=C2/NC(=O)N(CC(=O)Nc3cccc(C)c3)C2=O)ccc1O	0	-1	11	-3	8	3	·	·
CCC(C)Oc1ccc(/C=C/c2[nH]c(=O)[nH]c(=O)c2[N+](=O)[O-])cc1OC (configuration not stated)	25	6	21	15	10	-10	·	·
CCC(=O)c1ccc(SC(=O)N(C)C)cc1O	1	-17	-1	13	4	3	·	·
CCOC(=O)Cc1csc(NC(=O)c2sc3nc4c(C)cc(C)cc4cc3c2N)n1	38*	10	1	-2	5	7	-11	-25
CCOc1ccc(/C(O)=C2/C(=O)C(=O)N(c3nc(C)c(C)s3)C2c2ccco2)cc1 (configuration not stated)	51*	-1	-7	19	7	10	55*	19	FID counter DR=>79
Cc1oc(-c2ccccc2)cc1C(=O)NC1CCN(Cc2ccccc2)CC1	-1	-1	-14	-20	-9	-7	·	·
CC1=NN(c2ccccc2)C(=O)/C1=C/C=C/C=C/N(C)C	39*	-17	-10	-6	?	-158	-16	12
COc1ccccc1NC(=O)CCS(=O)(=O)c1ccc2c(c1)NC(=O)C(C)S2 (configuration not stated)	46*	6	4	3	-13	-7	-14	-17
O=C(C/C=N\OCc1ccc([N+](=O)[O-])cc1)Nc1ccccc1	-6	-15	3	-2	-2	-3	·	·
O=S(=O)(/N=C(/NC(=S)Nc1ccccc1)c1ccccc1)c1ccc(Cl)cc1	5	2	-16	-4	9	20	·	·
CCOc1ccc(-n2c(C)cc(/C=C3/C(=N)N4C(=NC3=O)SN=C4S(C)(=O)=O)c2C)cc1	38*	5	-1	-8	?	-21	84*	-9
CCc1nnc(NS(=O)(=O)c2ccc(NC(=S)NC(=O)c3ccccc3)cc2)s1	45*	5	18	2	3	23	66*	-3
COc1cc(/C=N/Nc2ccc(Cl)c(C(=O)O)c2)ccc1OC(=O)c1ccco1	38*	-7	-7	-1	-2	2	65*	-12
SMILES	HCV NS3 hel inh	EBNA-1 inh	ZTA counter	PABP FP inh	eIF4H FP inh	PABP1 MLLE inh	NS3 hel confirm	FID counter trip	others
COc1ccc(-c2csc(NC(=O)c3ccccc3Br)c2C(=O)O)cc1	41*	9	4	24	-2	3	59*	-18
Cn1cccc1Cc1nnc(SCC(=O)Nc2nc3ccccc3s2)n1CCc1ccccc1	52*	22	-10	3	-5	-43	5	-21
CCCCN(C)C(=O)c1sc(=O)n(Cc2ccccc2F)c1C	·	·	·	·	·	12	·	·
COc1cc2c3c(n(C)c(=O)c2cc1OC)-c1cc2c(cc1C3=O)OCO2	·	·	·	·	·	12	·	·
O=C(O)CSc1cc(NS(=O)(=O)c2ccc(Br)cc2)c2ccccc2c1O	55*	13	9	7	6	46*	70*	26
COc1ccc(-n2c(Cc3cccn3C)nnc2SCC(=O)Nc2ccc3c(c2)OCO3)cc1	45*	-2	-9	-13	6	5	-15	-28
CCC(C(=O)O)n1nnc(-c2ccc(OCc3ccccc3)c(OC)c2)n1 (configuration not stated)	-5	-8	-3	-2	-13	·	·	·
COC(=O)c1ccccc1-c1ccc(/C=N/Nc2nc(N3CCCC3)nc(N3CCCC3)n2)o1	-35	-1	-4	7	0	-10	·	·
COCCN(C(=O)COC(=O)c1c(NC(C)=O)sc(C)c1C)c1c(N)n(Cc2ccccc2)c(=O)[nH]c1=O	·	11	0	·	·	-1	·	·
COC(=O)c1ccc(OC(C)C(=O)c2ccc(C)cc2)cc1 (configuration not stated)	37*	17	-13	0	-6	-5	-8	-16
Cc1ccc(C(=O)CSc2ccc(-c3ccccc3)nn2)cc1	-2	-11	-2	9	-12	14	·	·
Cc1cccc(N=C2NC(=O)/C(=C/C=C/c3ccco3)S2)c1C	45*	1	14	+	85	-18	88*	34	FID counter DR=>79
CC(C)c1ccc(NC(=O)c2ccccc2NC(=O)C2CCCCC2C(=O)O)cc1 (configuration not stated)	45*	·	·	0	2	7	48*	-52
Cc1c(Cl)c(C(F)F)nn1CC(=O)NC1C(=O)N2C(C(=O)O)=C(CSc3nnnn3C)CSC12 (configuration not stated)	38*	·	·	4	-1	14	32	-2
Cc1ccc(C2=NC(C)(C)N=C2SCC(=O)Nc2ccc(Cl)cc2)cc1	-12	10	13	-7	-9	25	·	·
Cc1ccc(Cn2cc(CCC(=O)O)c3ccccc32)cc1	49*	3	-2	2	5	-9	12	-21
